In ChEMBL document CHEMBL1156859, “Novel bis-2,2,6,6-tetramethylpiperidine (bis-TMP) and bis-mecamylamine antagonists at neuronal nicotinic receptors mediating nicotine-evoked dopamine release” (Bioorg Med Chem Lett, 2010):

Key:
Assay type in all cases: functional
[1] = Antagonist activity at nicotinic acetylcholine receptor in rat striatal slices assessed as inhibition of S-(-)-nicotine-induced [3H]dopamine release at 100 nM relative to control
Procedure, shortened: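 Probe assay on superfused rat striatal slices: 100 nM analog against 10 μM S-(−)-nicotine-evoked [3H]DA release. Inhibition is expressed as a percentage of the nicotine response without analog, i.e. the fractional release evoked under control conditions. Each value comes from at least 3 independent experiments, each in duplicate (n = 3 rats/analog).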

[2] = Antagonist activity at nicotinic acetylcholine receptor in rat striatal slices assessed as inhibition of S-(-)-nicotine-induced [3H]dopamine release
Procedure, shortened: (§1)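 Superfused rat striatal slices were stimulated with 10 μM S-(−)-nicotine, with analog present across 1 nM to 10 μM. Evoked [3H]DA overflow was expressed as a percent of tissue [3H] content and compared with nicotine alone. IC50 and Imax came from iterative nonlinear least-squares curve fitting, using 4-6 independent experiments.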

[3] = Antagonist activity at nicotinic acetylcholine receptor in rat striatal slices assessed as inhibition of S-(-)-nicotine-induced [3H]dopamine release relative to control; procedure, shortened: as §1

IC50 [2] [µM]	Compound	inhibition at 0.1 µM [1] [%]	Imax [3] [%]
0.107	CN(CCCC#Cc1cc(C#CCCCN(C)[C@@]2(C)[C@@H]3CC[C@@H](C3)C2(C)C)cc(C#CCCCN(C)[C@@]2(C)[C@@H]3CC[C@@H](C3)C2(C)C)c1)[C@@]1(C)[C@@H]2CC[C@@H](C2)C1(C)C	73	62
0.0022	CC1(C)CCCC(C)(C)N1CCCCCCCCCCCCCN1C(C)(C)CCCC1(C)C	56	87
0.319	CN(CCCCCCCCCCCN(C)[C@@]1(C)[C@@H]2CC[C@@H](C2)C1(C)C)[C@@]1(C)[C@@H]2CC[C@@H](C2)C1(C)C	35	90
–	CC1(C)CCCC(C)(C)N1CCCCCCCCCCCCN1C(C)(C)CCCC1(C)C	36	–
–	CC1(C)CCCC(C)(C)N1CCCCCCCCCCCN1C(C)(C)CCCC1(C)C	22	–
–	CC1(C)CCCC(C)(C)N1CCCCCCCCN1C(C)(C)CCCC1(C)C	18	–
–	CC1(C)CCCC(C)(C)N1CCCCCCCCCCN1C(C)(C)CCCC1(C)C	5	–
0.046	CN(CCCCCCCCCCCCCN(C)[C@@]1(C)[C@@H]2CC[C@@H](C2)C1(C)C)[C@@]1(C)[C@@H]2CC[C@@H](C2)C1(C)C	52	83

Compound	IC50 [2] [µM]	inhibition at 0.1 µM [1] [%]	Imax [3] [%]
Cc1ccc[n+](CCCC#Cc2cc(C#CCCC[n+]3cccc(C)c3)cc(C#CCCC[n+]3cccc(C)c3)c2)c1.[Br-].[Br-].[Br-]	0.0002	40	67
Cc1ccc[n+](CCCCCCCCCCCC[n+]2cccc(C)c2)c1.[Br-].[Br-]	0.002	–	78
